Article PMC10582660 (Clinical and Translational Science, 2023)

Molecular target: T1, OAT1 (Homo sapiens, UniProt Q4U2R8)
T1 sequence (Q4U2R8 1-563): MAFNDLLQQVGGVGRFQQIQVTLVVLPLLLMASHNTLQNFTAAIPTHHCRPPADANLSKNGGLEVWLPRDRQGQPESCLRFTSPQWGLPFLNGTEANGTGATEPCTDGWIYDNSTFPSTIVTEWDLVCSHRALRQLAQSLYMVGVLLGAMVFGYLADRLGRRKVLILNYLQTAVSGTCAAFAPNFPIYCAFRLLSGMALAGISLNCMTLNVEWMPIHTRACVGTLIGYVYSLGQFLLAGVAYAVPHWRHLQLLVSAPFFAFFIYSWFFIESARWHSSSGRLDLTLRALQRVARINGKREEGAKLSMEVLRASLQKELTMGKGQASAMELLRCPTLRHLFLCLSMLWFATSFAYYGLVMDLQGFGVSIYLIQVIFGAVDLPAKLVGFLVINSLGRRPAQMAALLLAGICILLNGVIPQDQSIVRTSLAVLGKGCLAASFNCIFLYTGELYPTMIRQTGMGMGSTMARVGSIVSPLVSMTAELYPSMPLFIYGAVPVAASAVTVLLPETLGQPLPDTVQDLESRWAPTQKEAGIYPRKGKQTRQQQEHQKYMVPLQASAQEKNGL
Test: Raloxifene as a substrate for uptake transporters
Assay type: in vitro ADME
Conditions: raloxifene 1, 10 μM, 2, 20 min, two‐fold cutoff
Method in brief: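 Uptake of test compound (1 and 10 μM, 2 and 20 min) measured in transporter-expressing HEK293 or MDCKII cells or inside-out membrane vesicles. Run with positive-control probe substrates and inhibitors, plus empty-vector or untransfected control cells. Fold-accumulation relative to control cells judged against a two-fold cutoff for substrate status.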

fold‐accumulation: 0.72–0.91
Compound: O=C(c1ccc(OCCN2CCCCC2)cc1)c1c(-c2ccc(O)cc2)sc2cc(O)ccc12 [Raloxifene, raloxifene, reference compound]
